Experimental data from different studies.
Protocols differ between the studies behind these lines.
Target: Non-receptor tyrosine-protein kinase TNK1 (TNK1, Homo sapiens, UniProt Q13470)
Sequence (Q13470 1-666, as in one of the studies): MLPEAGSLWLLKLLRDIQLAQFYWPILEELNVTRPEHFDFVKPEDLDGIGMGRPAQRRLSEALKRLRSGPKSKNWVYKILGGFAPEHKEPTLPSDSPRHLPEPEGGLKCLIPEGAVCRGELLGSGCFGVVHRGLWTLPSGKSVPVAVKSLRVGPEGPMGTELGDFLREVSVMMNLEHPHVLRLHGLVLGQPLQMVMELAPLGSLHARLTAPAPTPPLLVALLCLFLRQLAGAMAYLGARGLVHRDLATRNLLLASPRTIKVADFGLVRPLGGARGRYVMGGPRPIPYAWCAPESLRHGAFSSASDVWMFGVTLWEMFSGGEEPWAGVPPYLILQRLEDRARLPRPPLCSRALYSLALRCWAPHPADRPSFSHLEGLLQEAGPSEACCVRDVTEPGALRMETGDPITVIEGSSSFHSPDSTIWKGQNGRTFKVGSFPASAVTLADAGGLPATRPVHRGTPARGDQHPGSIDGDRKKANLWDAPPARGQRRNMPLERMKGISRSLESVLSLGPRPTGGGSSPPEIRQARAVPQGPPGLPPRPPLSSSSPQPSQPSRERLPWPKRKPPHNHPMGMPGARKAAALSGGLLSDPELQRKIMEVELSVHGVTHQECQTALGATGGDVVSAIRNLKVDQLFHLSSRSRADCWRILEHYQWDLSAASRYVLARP

Nc1ncnc2occ(-c3ccc(NC(=O)Nc4cc(C(F)(F)F)ccc4F)cc3)c12 has a remaining signal of 6.8% (cell-free assay, inhibitor; 20 µM).
CC(C)(O)[C@H]1CC[C@H](Nc2ccc3ncc(-c4cccc(C(F)(F)F)c4)n3n2)CC1 gave a remaining activity of 52.4% (enzyme activity, inhibitor; 1 µM).
For c1nc2c(Nc3ccc4c(c3)OCCO4)nc(Nc3ccc4c(c3)OCCO4)nc2[nH]1, the activity vs control was 14% (enzyme activity, inhibitor; 10 µM).
With CC/C(=N\NC(=O)NCc1cccc(O)c1)c1ccc(O)c(C)c1O the inhibition was -1.1% (enzyme activity, inhibitor; 0.1 µM).
For Cc1ccc(C(=O)Nc2ccc(CN3CCN(C)CC3)c(C(F)(F)F)c2)cc1C#Cc1cnc2cccnn12, the remaining activity was 13% (enzyme activity, inhibitor; 23.5 nM).
The remaining binding of CC(=O)N1CCC(c2ccc(C(=O)NC(=N)N)cc2C(F)(F)F)CC1 is reported as 89% (cell-free assay, competition with immobilised ligand; 1 µM).
O=C(Nc1cnn(-c2csc(C(=O)NC3COC3)c2)c1)Nc1ccccc1Cl has a remaining activity of 100% (enzyme activity, inhibitor; 5 µM).
CCOC(=O)c1cc2cc(-c3cc(C(=O)NCc4ccc(C(=O)O)cc4)nn3C)ccc2[nH]1 has a remaining binding of 88% (cell-free assay, competition with immobilised ligand; 0.1 µM).
For Cc1sc(C(=O)NC2COC2)cc1-n1cc(NC(=O)Nc2c(F)cccc2Cl)cn1, the remaining activity was 105% (enzyme activity, inhibitor; 10 µM).
The remaining activity of CC(C)(C)c1nc2c(s1)c1nc(N)ncc1c1ccc(NS(=O)(=O)c3c(F)cccc3F)c(F)c12 is reported as 82% (enzyme activity, inhibitor, radiometric; 1 µM).
